# Results reported in ChEMBL document CHEMBL1134294, “A prodrug form of a Plasmodium falciparum glutathione reductase inhibitor conjugated with a 4-anilinoquinoline” (J Med Chem, 2001).
# Active and inactive are the calls of the source. The calls are words filed in the database; no cut-off is given here.
# Experiments:
# [1] = Susceptibility of compound to hydrolysis at 37 degrees C at pH 7.4 phosphate buffer; type: ADME
# Summary of the method: (§1)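 Prodrug (100 μM final, from 1 mM stock in 10% aqueous DMSO) is incubated at 37 °C in pH 7.4 phosphate buffer (150 mM NaCl, 4 mM NaH₂PO₄, 25 mM NaHCO₃) or pH 5.0 acetate (150 mM NaCl, 10 mM NaOAc). Half-life of ester disappearance is found by HPLC as the mean of two determinations.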
# [2] = Susceptibility of compound to hydrolysis at 37 degrees C at pH 5.0 acetate medium; type: ADME; summary of the method: as §1
# [3] = target: Glutathione reductase (Plasmodium falciparum 3D7) (UniProt O15770); assay: In vitro inhibition of Plasmodium falciparum Glutathione Reductase; Not active; conditions: Plasmodium falciparum FcB1
# Glutathione reductase (Plasmodium falciparum 3D7), sequence (O15770 whole entry): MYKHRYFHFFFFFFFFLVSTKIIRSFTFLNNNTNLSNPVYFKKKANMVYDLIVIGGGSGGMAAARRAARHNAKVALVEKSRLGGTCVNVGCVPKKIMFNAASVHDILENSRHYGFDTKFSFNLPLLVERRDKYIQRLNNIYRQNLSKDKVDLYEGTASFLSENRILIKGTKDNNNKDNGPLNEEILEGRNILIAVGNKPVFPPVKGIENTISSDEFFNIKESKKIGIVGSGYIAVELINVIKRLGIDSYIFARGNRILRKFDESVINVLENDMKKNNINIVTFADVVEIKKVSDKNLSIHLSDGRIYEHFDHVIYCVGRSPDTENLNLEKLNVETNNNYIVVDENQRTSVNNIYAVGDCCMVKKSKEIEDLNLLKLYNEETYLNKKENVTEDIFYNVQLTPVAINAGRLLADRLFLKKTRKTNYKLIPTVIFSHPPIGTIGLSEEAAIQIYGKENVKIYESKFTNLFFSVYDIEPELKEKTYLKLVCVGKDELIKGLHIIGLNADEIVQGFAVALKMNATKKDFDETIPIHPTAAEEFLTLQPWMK
# Summary of the method: (§2)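 Recombinant purified GR (about 5 mU/ml) with 100 μM NADPH in 47 mM potassium phosphate, 200 mM KCl, 1 mM EDTA, pH 6.9, at 25 °C. Enzyme, NADPH and inhibitor are premixed and the reaction is started with 100 μM GSSG. NADPH loss is read at 340 nm. IC50 is taken from increasing inhibitor concentrations in 1% final DMSO, run in duplicate.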
# [4] = target: T1, Glutathione reductase, mitochondrial (Homo sapiens) (UniProt P00390); assay: In vitro inhibition of human Glutathione Reductase; Not active; summary of the method: as §2
# T1 sequence (whole entry): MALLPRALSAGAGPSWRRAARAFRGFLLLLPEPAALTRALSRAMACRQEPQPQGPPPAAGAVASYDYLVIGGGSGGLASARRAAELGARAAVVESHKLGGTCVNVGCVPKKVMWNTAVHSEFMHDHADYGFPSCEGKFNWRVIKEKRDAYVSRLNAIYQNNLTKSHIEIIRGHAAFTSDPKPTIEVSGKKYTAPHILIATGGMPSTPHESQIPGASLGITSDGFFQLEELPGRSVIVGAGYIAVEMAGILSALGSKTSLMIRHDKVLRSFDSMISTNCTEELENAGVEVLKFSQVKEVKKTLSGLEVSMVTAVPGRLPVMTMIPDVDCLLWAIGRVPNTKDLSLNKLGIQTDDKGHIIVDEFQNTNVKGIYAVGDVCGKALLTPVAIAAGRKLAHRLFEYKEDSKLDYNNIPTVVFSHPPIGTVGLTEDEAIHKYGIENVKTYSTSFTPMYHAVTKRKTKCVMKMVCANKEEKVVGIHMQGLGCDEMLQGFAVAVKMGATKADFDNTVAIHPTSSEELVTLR
# [5] = system: Plasmodium falciparum; assay: Effective dose against chloroquine-resistant Plasmodium falciparum FcB1R; type: functional
# Summary of the method: (§3)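 Asynchronous cultures in human erythrocytes (0.5% parasitemia, 1% hematocrit) received serially diluted drug, DMSO ≤0.1%. After 24 h at 37 °C, 0.5 μCi [3H]hypoxanthine was added and incubation continued another 24 h. Growth inhibition was taken versus drug-free control, ED50 read from the concentration–response curve, and reported as mean of ≥3 independent experiments.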
# [6] = Susceptibility of compound to hydrolysis at 37 degrees C for RPMI-10% human serum; type: ADME; conditions: RPMI with 10% human serum
# Summary of the method: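 Prodrug (100 μM final, from 1 mM stock in 10% aqueous DMSO) is held in RPMI with 10% human serum at 37 °C and sampled from 0 to 77.5 h. Samples are mixed with EtOH plus internal reference, centrifuged, and the supernatant is analysed by HPLC. Half-life of ester disappearance is the mean of two determinations.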
# [7] = system: Plasmodium falciparum; assay: Effect on protein of chloroquine-resistant Plasmodium falciparum K1 culture after 24 hrs at 30 nM; type: functional
# Summary of the method: (§4)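 Synchronized K1 ring cultures were treated 24 h, then saponin-isolated and freeze-thawed. Extract was diluted in 150 mM KH2PO4, pH 8.0, and nucleic acid and protein were estimated from absorbance at 260 and 280 nm. Protein was also measured by dye-binding assay with BSA standard.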
# [8] = system: Plasmodium falciparum; assay: Effect on protein of chloroquine-resistant Plasmodium falciparum K1 culture after 24 hrs at 500 nM; type: functional; summary of the method: as §4
# [9] = system: Mus musculus; assay: Percentage of parasitaemia on day 18 in mice infected with Plasmodium berghei (ip, 40 mg/kg); type: functional
# Summary of the method: (§5)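 Female Swiss CD-1 mice (four-week-old, 20–25 g, three per group) are infected ip with about 10⁷ P. berghei ANKA 65 parasitized erythrocytes from a donor. On the day of infection they receive 40 mg/kg orally in 100% DMSO, then daily ip for 4 days. Parasitemia is counted daily. Controls get DMSO only.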
# [10] = system: Plasmodium falciparum; assay: Effect on nucleic acid of chloroquine-resistant Plasmodium falciparum K1 culture after 24 hrs at 30 nM; type: functional; summary of the method: as §4
# [11] = system: Plasmodium falciparum; assay: Effect on protein of chloroquine-resistant Plasmodium falciparum K1 culture after 24 hrs at 150 nM; type: functional; summary of the method: as §4
# [12] = system: Plasmodium falciparum; assay: In vitro efficacy for chloroquine-resistant Plasmodium falciparum K1; type: functional; conditions: read-out: ED50 (the source's name); summary of the method: as §3
# [13] = target: T2, Glutathione S-transferase (Plasmodium falciparum) (UniProt Q8ILQ7); assay: Effect on glutathione S-transferase (GST) activity of chloroquine-resistant Plasmodium falciparum K1 in culture after 24 hrs treatment at 150 nM conc; type: functional
# T2 sequence (whole entry): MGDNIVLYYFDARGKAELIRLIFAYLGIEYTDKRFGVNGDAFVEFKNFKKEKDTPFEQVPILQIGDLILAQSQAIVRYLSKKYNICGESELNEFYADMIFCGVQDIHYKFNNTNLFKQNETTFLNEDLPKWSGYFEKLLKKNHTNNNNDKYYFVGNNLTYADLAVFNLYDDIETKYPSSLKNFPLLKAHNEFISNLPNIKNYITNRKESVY
# Summary of the method: (§6)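 K1 ring-stage cultures (sorbitol-synchronized, 5% hematocrit, 3.7% parasitemia) treated 24 h. Parasites were released with 0.02% saponin (10 min, 37 °C), freeze-thawed three times and the supernatant assayed. GST activity was read spectrophotometrically at 340 nm with 0.5 mM CDNB and 1 mM GSH in 100 mM potassium phosphate, 1 mM EDTA, pH 6.5. Reported as mU/mg protein.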
# [14] = system: Plasmodium falciparum; assay: Effect on glutathione reductase activity of chloroquine-resistant Plasmodium falciparum K1 culture after 24 hrs at 500 nM; type: functional
# Summary of the method: (§7)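 After 24 h exposure of synchronized K1 ring cultures, parasites were saponin-isolated and freeze-thaw extracts prepared. GR activity was assayed at 25 °C with 100 μM NADPH and 100 μM GSSG in 47 mM potassium phosphate, 200 mM KCl, 1 mM EDTA, pH 6.9, following NADPH consumption at 340 nm.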
# [15] = system: Plasmodium falciparum; assay: In vitro efficacy for chloroquine-resistant Plasmodium falciparum W2; type: functional; conditions: read-out: ED50 (the source's name); summary of the method: as §3
# [16] = system: Mus musculus; assay: Percentage of parasitaemia on day 11 in mice infected with Plasmodium berghei (ip, 40 mg/kg); type: functional; summary of the method: as §5
# [17] = system: Plasmodium falciparum; assay: Effect on glutathione content of chloroquine-resistant Plasmodium falciparum K1 culture after 24 hrs at 150 nM; type: functional
# Summary of the method: (§8)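 Sorbitol-synchronized K1 rings (5% hematocrit, 3.7% parasitemia) exposed 24 h, then saponin-lysed and freeze-thawed. Extract (40 μL) was deproteinized with 2 volumes of 5% sulfosalicylic acid. Total glutathione was measured by GR-coupled DTNB-GSH recycling against a GSH standard curve. Expressed as nmol/mg protein.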
# [18] = system: Mus musculus; assay: Percentage excess MST, when used as the chlorohydrate in mice infected with Plasmodium berghei (i.p., 40 mg/kg); type: functional; conditions: route intraperitoneal
# Summary of the method: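 Female Swiss CD-1 mice (four weeks, 20–25 g), three per group, were infected ip with about 10^7 P. berghei ANKA parasitized erythrocytes. Dosing was 40 mg/kg in 100% DMSO, given orally at infection, then ip over the following 4 days. Parasitemia was counted daily. Activity was scored as percentage excess mean survival time over DMSO-treated infected controls.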
# [19] = target: Glutathione reductase (Plasmodium falciparum K1) (UniProt Q94655); assay: Effect on glutathione reductase activity of chloroquine-resistant Plasmodium falciparum K1 in culture after 24 hrs treatment at 30 nM conc; type: functional; summary of the method: as §7
# Glutathione reductase (Plasmodium falciparum K1), sequence (Q94655 whole entry): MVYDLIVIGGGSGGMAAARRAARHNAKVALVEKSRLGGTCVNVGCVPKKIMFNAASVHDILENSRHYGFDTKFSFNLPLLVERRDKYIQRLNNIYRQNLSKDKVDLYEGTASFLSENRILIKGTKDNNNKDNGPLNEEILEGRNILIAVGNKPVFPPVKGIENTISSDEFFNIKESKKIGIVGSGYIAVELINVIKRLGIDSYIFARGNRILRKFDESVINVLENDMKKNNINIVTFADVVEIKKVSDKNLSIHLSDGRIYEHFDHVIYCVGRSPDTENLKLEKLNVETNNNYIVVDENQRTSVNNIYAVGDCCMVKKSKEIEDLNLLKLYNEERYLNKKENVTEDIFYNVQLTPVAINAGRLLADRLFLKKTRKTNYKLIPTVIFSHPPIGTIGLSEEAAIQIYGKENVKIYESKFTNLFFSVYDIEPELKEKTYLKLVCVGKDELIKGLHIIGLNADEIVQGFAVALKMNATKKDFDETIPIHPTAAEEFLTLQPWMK
# [20] = system: Plasmodium falciparum; assay: Effect on glutathione content of chloroquine-resistant Plasmodium falciparum K1 culture after 24 hrs at 30 nM; type: functional; summary of the method: as §8
# [21] = system: Plasmodium falciparum; assay: In vitro efficacy for chloroquine-resistant Plasmodium falciparum FcB1; type: functional; conditions: read-out: ED50 (the source's name); summary of the method: as §3
# [22] = system: Plasmodium falciparum; assay: In vitro efficacy for chloroquine-sensitive Plasmodium falciparum F32; conditions: read-out: ED50 (the source's name)
# [23] = system: Plasmodium falciparum; assay: Effect on glutathione content of chloroquine-resistant Plasmodium falciparum K1 culture after 24 hrs at 500 nM; type: functional; summary of the method: as §8
# [24] = system: Plasmodium falciparum; assay: Effect on nucleic acid of chloroquine-resistant Plasmodium falciparum K1 culture after 24 hrs at 500 nM; type: functional; summary of the method: as §4
# [25] = target: Glutathione reductase (Plasmodium falciparum K1) (UniProt Q94655); assay: Effect on glutathione reductase activity of chloroquine-resistant Plasmodium falciparum K1 in culture after 24 hrs treatment at 150 nM conc; type: functional; summary of the method: as §7
# [26] = system: Plasmodium falciparum; assay: In vitro efficacy for chloroquine-sensitive Plasmodium falciparum Thai strain; conditions: read-out: ED50 (the source's name)
# [27] = system: Mus musculus; assay: Percentage of parasitaemia on day 4 in mice infected with Plasmodium berghei (ip, 40 mg/kg); type: functional; summary of the method: as §5
# [28] = target: T2, Glutathione S-transferase (Plasmodium falciparum); assay: Effect on glutathione S-transferase (GST) activity of chloroquine-resistant Plasmodium falciparum K1 in culture after 24 hrs treatment at 500 nM conc; type: functional; summary of the method: as §6
# [29] = system: Plasmodium falciparum; assay: In vitro efficacy for chloroquine-sensitive Plasmodium falciparum D6; conditions: read-out: ED50 (the source's name)
# [30] = target: T2, Glutathione S-transferase (Plasmodium falciparum); assay: Effect on glutathione S-transferase (GST) activity of chloroquine-resistant Plasmodium falciparum K1 in culture after 24 hrs treatment at 30 nM conc; type: functional; summary of the method: as §6
# [31] = system: Plasmodium falciparum; assay: Effect on nucleic acid of chloroquine-resistant Plasmodium falciparum K1 culture after 24 hrs at 150 nM; type: functional; summary of the method: as §4
# [32] = target: T3, Glutathione reductase, mitochondrial (Homo sapiens, UniProt P00390); assay: In vitro inhibition of human Glutathione Reductase; summary of the method: as §2
# T3 sequence (P00390 whole entry): T1 sequence (whole entry)
# [33] = target: Glutathione reductase (Plasmodium falciparum 3D7) (UniProt O15770); assay: Competitive inhibition of Plasmodium falciparum Glutathione Reductase; conditions: Plasmodium falciparum FcB1
# [34] = target: Glutathione reductase (Plasmodium falciparum 3D7, UniProt O15770); assay: In vitro inhibition of Plasmodium falciparum Glutathione Reductase; parameters: species or system FcB1; summary of the method: as §2
# Glutathione reductase, sequence (O15770 whole entry): as the sequence (O15770 whole entry) above
# [35] = target: T1, Glutathione reductase, mitochondrial (Homo sapiens); assay: Competitive inhibition of human Glutathione Reductase
# [36] = read-out: ED50 (the source's name)
smiles,measurement,setting,value
CC1=C(CCCCCC(=O)OCOC(=O)C(C)(C)C)C(=O)c2ccccc2C1=O,half-life,[1],2 h
same,half-life,[2],1 h
same,NA,[3],inactive
same,NA,[4],inactive
same,EC50,[5]; [36],24.1 µM
CCN(CCCC(C)Nc1ccnc2cc(Cl)ccc12)CCOC(=O)CCCCCC1=C(C)C(=O)c2ccccc2C1=O (stereo unspecified),half-life,[1],> 80 h
same,half-life,[2],> 80 h
same,half-life,[6],> 80 h
same,EC50,[5]; [36],0.107 µM
CC1=C(CCCCCNC(=O)OCc2cc(NC(=O)CN3CCCCC3)cc(Nc3ccnc4cc(Cl)ccc34)c2)C(=O)c2ccccc2C1=O,EC50,[5]; read-out: ED50,0.144 µM
CC1=C(CCCCCC(=O)OCc2cc(NC(=O)CN3CCCCC3)cc(Nc3ccnc4cc(Cl)ccc34)c2)C(=O)c2ccccc2C1=O,Protein,[7],1.1 mg/mL
same,Protein,[8],0.4 mg/mL
same,half-life,[1],> 80 h
same,Parasitaemia,[9],48%
same,Nucleic acids,[10],89 ng/mg
same,half-life,[2],> 80 h
same,Protein,[11],0.6 mg/mL
same,EC50,[12],0.0293 µM
same,GST activity,[13],4.3 mU mg-1
same,GR activity,[14],6 mU mg-1
same,EC50,[15],0.0264 µM
same,Parasitaemia,[16],9%
same,Glutathione,[17],<1 nM/mg
same,Excess MST,[18],178%
same,GR activity,[19],30 mU mg-1
same,Glutathione,[20],14.8 nM/mg
same,EC50,[21],0.0231 µM
same,EC50,[22],0.0258 µM
same,Glutathione,[23],<1 nM/mg
same,Nucleic acids,[24],81 ng/mg
same,GR activity,[25],8 mU mg-1
same,half-life,[6],> 80 h
same,EC50,[26],0.0365 µM
same,Parasitaemia,[27],<0.1%
same,GST activity,[28],9.5 mU mg-1
same,EC50,[29],0.0277 µM
same,GST activity,[30],3.7 mU mg-1
same,Nucleic acids,[31],79 ng/mg
same,EC50,[5]; read-out: ED50,0.0231 µM
CC1=C(CCCCCC(=O)OCc2cc(NC(=O)CN3CCCCC3)cc(Nc3ccnc4cc(Cl)ccc34)c2)C(=O)c2c(O)cccc2C1=O,EC50,[5]; read-out: ED50,0.056 µM
CC1=C(CCC(=O)OCc2cc(NC(=O)CN3CCCCC3)cc(Nc3ccnc4cc(Cl)ccc34)c2)C(=O)c2ccccc2C1=O,EC50,[5]; [36],144 µM
CC1=C(CCCCC(=O)O)C(=O)c2c(O)cccc2C1=O,IC50,[32],1 µM
same,Ki.c,[33],2.4 µM
same,IC50,[34],2.5 µM
same,Ki.c,[35],1.1 µM
same,EC50,[5]; [36],7.7 µM
